What was measured:
[1] = test system: Respiratory syncytial virus; experiment: Antiviral activity against RSV in HeLaM cells; format: functional, organism-based; details: human respiratory syncytial virus
Summary of the method: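 HeLaM epithelial-like cells infected with RSV with or without a range of compound concentrations, with virus, cell and cytotoxicity controls and ribavirin as reference in each test. After one week of incubation, viability was read by MTT and spectrophotometric OD. pEC50 was calculated from the OD values.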

[2] = Cytotoxicity against HeLaM cells; format: cell-based, M-HeLa; details: human
[3] = Half life (24 to 96 hrs) in Sprague-Dawley rat lung; format: ADME, tissue-based
Summary of the method: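 Lung half-life came from IV-dosed male Sprague-Dawley rats (1 mg/kg, 10 min tail-vein infusion), with three animals per time point. Lungs were homogenized in water (1/9 w/v) and analyzed by LC-MS/MS, using the concentrations measured between 24 and 96 h post-dose.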

[4] = Drug level in Sprague-Dawley rat plasma after 4 hrs; format: ADME, cell-free; details: read-out: Drug uptake
Summary of the method: (§1)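 Male Sprague-Dawley rats (250-300 g) were given a 10 min tail-vein infusion at a final dose of 1 mg/kg. Three rats per time point were killed at 4, 24, 96 and 168 h. Plasma was taken from EDTA blood, and lung was homogenized 1/9 w/v in demineralized water. Samples were stored at ≤-18 °C and quantified by a qualified LC-MS/MS method.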

[5] = Drug level in Sprague-Dawley rat plasma after 24 hrs; format: ADME, cell-free; details: read-out: Drug uptake; summary of the method: as §1
[6] = Drug level in Sprague-Dawley rat lung after 4 hrs; format: ADME, tissue-based; details: read-out: Drug uptake; summary of the method: as §1
[7] = Drug level in Sprague-Dawley rat lung after 24 hrs; format: ADME, tissue-based; details: read-out: Drug uptake; summary of the method: as §1
[8] = Drug level in Sprague-Dawley rat lung after 96 hrs; format: ADME, tissue-based; details: read-out: Drug uptake; summary of the method: as §1
[9] = Drug level in Sprague-Dawley rat lung after 168 hrs; format: ADME, tissue-based; details: read-out: Drug uptake; summary of the method: as §1

Row | Structure (SMILES) | EC50 [1] [µM] | half-life [3] [h] | CC50 [2] [µM] | also measured
1 | NCCN1CCC(Nc2nc3ccccc3[nH]2)CC1 |  |  |  | concentration at 4 h [4]: 0.0118 µg/mL; concentration at 24 h [5]: 0.0061 µg/mL; concentration at 4 h [6]: 0.247 µg/mL; concentration at 24 h [7]: 0.295 µg/mL; concentration at 96 h [8]: 0.0837 µg/mL; concentration at 168 h [9]: 0.0378 µg/mL
2 | Cc1cc(C)c2nc(NCCNc3ccccc3)n(Cc3nc(C)ccc3O)c2c1 | > 100 |  | 3.16 | 
3 | CNCCCNc1nc2c(C)cc(C)cc2n1Cc1nc(C)ccc1O | 0.000631 | 93 | 50.1 | 
4 | Cc1cc(C)c2nc(NCCCN3CCOCC3)n(Cc3nc(C)ccc3O)c2c1 | 0.126 | 14 | 50.1 | 
5 | Cc1cc(C)c2nc(NCCCO)n(Cc3nc(C)ccc3O)c2c1 | 0.158 |  | 63.1 | 
6 | Cc1cc(C)c2nc(NCCCN3CCN(C)CC3)n(Cc3nc(C)ccc3O)c2c1 | 0.0251 | 80 | 50.1 | 
7 | CCCCNc1nc2c(C)cc(C)cc2n1Cc1nc(C)ccc1O | > 100 |  | 7.94 | 
8 | CC(=O)NCCNc1nc2c(C)cc(C)cc2n1Cc1nc(C)ccc1O | 5.01 |  | 12.6 | 
9 | Cc1cc(C)c2nc(NCCCN)n(Cc3nc(C)ccc3O)c2c1 | 0.000251 | 68 | > 100 | 
10 | Cc1cc(C)c2nc(NCC(O)CO)n(Cc3nc(C)ccc3O)c2c1 (stereo not drawn) | 0.0398 | < 24 | 50.1 | 
11 | Cc1ccc(O)c(Cn2cnc3c(C)cccc32)n1 |  |  |  | concentration at 4 h [6]: 0.0039 µg/mL
12 | Cc1cc(C)c2nc(NCCc3ccccc3)n(Cc3nc(C)ccc3O)c2c1 | > 100 |  | 6.31 | 

Continued, in another order:

Row | EC50 [1] [µM] | half-life [3] [h] | Structure (SMILES) | CC50 [2] [µM] | also measured
13 | 0.01 | 206 | Cc1ccc(O)c(Cn2c(NC3CCN(CCN4CCCC4)CC3)nc3c(C)cccc32)n1 | 39.8 | 
14 | 0.631 |  | Cc1ccc(O)c(Cn2c(NC3CCN(CCC(C)C)CC3)nc3c(C)cccc32)n1 | > 100 | 
15 | 0.0501 | 32 | CNS(=O)(=O)CCCN1CCC(Nc2nc3c(C)cccc3n2Cc2nc(C)ccc2O)CC1 | 79.4 | 
16 | 0.794 |  | Cc1ccc(O)c(Cn2c(NC3CCN(CC(O)C(C)(C)C)CC3)nc3c(C)cccc32)n1 (stereo not drawn) | 39.8 | 
17 | 0.00316 | 556 | Cc1ccc(O)c(Cn2c(NC3CCN(CC(O)CN(C)C)CC3)nc3c(C)cccc32)n1 (stereo not drawn) | > 100 | 
18 | 0.02 | 29 | Cc1ccc(O)c(Cn2c(NC3CCN(CCO)CC3)nc3c(C)cccc32)n1 | > 100 | 
19 | 0.000251 | 153 | Cc1ccc(O)c(Cn2c(NC3CCN(CCN)CC3)nc3c(C)cccc32)n1 [JNJ 2408068] | > 100 | concentration at 4 h [4]: 0.00097 µg/mL; concentration at 24 h [5]: 0.00033 µg/mL; concentration at 4 h [6]: 0.576 µg/mL; concentration at 24 h [7]: 0.559 µg/mL; concentration at 96 h [8]: 0.439 µg/mL; concentration at 168 h [9]: 0.387 µg/mL
20 | 0.0501 | 46 | Cc1ccc(O)c(Cn2c(NC3CCN(CCC(N)=O)CC3)nc3c(C)cccc32)n1 | > 100 | 
21 | 0.000316 | 211 | Cc1ccc(O)c(Cn2c(NC3CCN(CCN)CC3)nc3ccccc32)n1 | > 100 | 
22 | 0.158 |  | Cc1ccc(O)c(Cn2c(NC3CCN(C)CC3)nc3c(C)cccc32)n1 | 50.1 | 
23 | 0.0126 | 57 | Cc1ccc(O)c(Cn2c(NC3CCN(CCCS(N)(=O)=O)CC3)nc3c(C)cccc32)n1 | > 100 | 
24 | 0.158 |  | Cc1ccc(O)c(Cn2c(NC3CCN(CCC(=O)O)CC3)nc3c(C)cccc32)n1 | > 100 | 
25 | 0.158 | 35 | Cc1ccc(O)c(Cn2c(NC3CCN(CCN4CCOCC4)CC3)nc3c(C)cccc32)n1 | 63.1 | 

From ChEMBL document CHEMBL1148783, “Selection of a respiratory syncytial virus fusion inhibitor clinical candidate, part 1: improving the pharmacokinetic profile using the structure-property relationship” (J Med Chem, 2007)
